NPY2 pot ag: human NPY-Y2 potentiation or agonism, primary screen; activation, % at 3.6 µM; 220,000 tested, 0.45% active; cells expressing NPY-Y2, potentiator/agonist read-out; P49146; in the data active means activation above about 27%;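 further: cells stimulated with NPY near EC25 plus isoproterenol at EC100; 0% = vehicle plus submaximal agonist and 100% = vehicle plus saturating agonist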
Target sequence (P49146 whole entry, looked up): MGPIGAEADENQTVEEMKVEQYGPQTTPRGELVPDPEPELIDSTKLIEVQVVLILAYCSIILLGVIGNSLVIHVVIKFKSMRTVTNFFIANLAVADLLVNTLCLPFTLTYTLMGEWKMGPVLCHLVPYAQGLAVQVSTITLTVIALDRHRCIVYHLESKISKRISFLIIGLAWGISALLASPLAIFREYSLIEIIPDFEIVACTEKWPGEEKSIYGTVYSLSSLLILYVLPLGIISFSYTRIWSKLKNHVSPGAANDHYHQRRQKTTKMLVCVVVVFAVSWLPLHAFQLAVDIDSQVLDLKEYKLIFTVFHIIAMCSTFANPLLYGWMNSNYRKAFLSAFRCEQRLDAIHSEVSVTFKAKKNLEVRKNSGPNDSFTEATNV
NPY-Y1 PAM-ag: human NPY-Y1 potentiation or agonism, primary screen. NPY-Y1 expressing cells, potentiator/agonist activation. 220,000 tested, 0.37% active. AID 1304. activation, % at 3.6 µM; in the data active means activation above about 33%, passing the limit was not always enough;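 further: cells stimulated with NPY at EC10 then isoproterenol at EC100; 0% = low agonist plus stimulus and 100% = saturating agonist plus stimulus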
Target sequence (P25929 whole entry, looked up): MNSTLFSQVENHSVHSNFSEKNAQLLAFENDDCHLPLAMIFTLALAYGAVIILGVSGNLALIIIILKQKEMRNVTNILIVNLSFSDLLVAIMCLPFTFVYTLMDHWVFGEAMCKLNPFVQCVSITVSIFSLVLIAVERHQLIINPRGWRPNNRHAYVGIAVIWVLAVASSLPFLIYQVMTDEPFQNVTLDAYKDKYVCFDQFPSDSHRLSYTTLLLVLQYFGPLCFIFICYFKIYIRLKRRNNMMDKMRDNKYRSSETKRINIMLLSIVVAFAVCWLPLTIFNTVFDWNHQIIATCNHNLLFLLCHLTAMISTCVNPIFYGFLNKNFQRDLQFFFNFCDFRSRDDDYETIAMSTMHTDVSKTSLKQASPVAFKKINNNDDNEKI
NPY-Y1 antag: blocks the human neuropeptide Y Y1 receptor | P25929 | HEK293-CNG Y1 cells, membrane potential fluorescence; NPY at EC95, then isoproterenol | inhibition, % at 3.6 µM | 200,000 tested, 1% active;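 active means inhibition above the campaign mean inhibition of all tested compounds plus 3 SD, cut at about 20% in these data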;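 further: 0% = DMSO wells given NPY plus isoproterenol and 100% = isoproterenol alone without NPY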
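Assay system: HEK293 cells with Y1 receptor plus CNG channel | Probe or stimulus: NPY (25 nM), isoproterenol (1 µM), Ro 20-1724 (25 µM) | Timing: Compound incubation 1 h at room temperature, readout 45 min post-stimulation | Measured by: Membrane-potential fluorescent dye readout | Benchmarks: High control isoproterenol alone, low control NPY with isoproterenol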
NPY-Y2 antag: antagonists of human neuropeptide Y receptor Y2 | NPY-Y2 expressing cells, antagonist mode | inhibition, % at 2.7 µM | 140,000 tested, 0.99% active; in the data active means inhibition above about 17%;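 further: 0% = vehicle with agonist challenge and 100% = reference antagonist with challenge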
NPY-Y1 confirm: human NPY-Y1 potentiation or agonism, confirmation; 280 tested, 20% active; activation, % at 3.6 µM; cell-based NPY-Y1 potentiator/agonist assay; AID 1546; shares compounds with NPY-Y1 PAM-ag; in the data active means activation above about 45%;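 further: cells challenged with NPY at its EC10 plus isoproterenol stimulus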
NPY-Y2 counter: NPY-Y2 potentiation or agonism as NPY-Y1 counter-screen | activation, % at 3.6 µM | shares compounds with NPY-Y1 PAM-ag | HEK293-CNG cells, membrane-potential fluorescence (FLIPR), 1536-well | 280 tested, 20% active; in the data active means activation above about 33%
NPY-Y1 ag: human NPY-Y1 agonism as potentiator counter-screen. 280 tested, 50% active. shares compounds with NPY-Y1 PAM-ag. HEK293 Y1-CNGC, membrane potential fluorescence, agonist mode. activation, % at 3.6 µM;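 active means percent activation above the mean of DMSO-only control wells plus 3 SD of those wells, cut at about 18% in these data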;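 further: cells challenged with isoproterenol plus Ro 20-1724 with no NPY in test wells; Y1 agonism lowers isoproterenol-driven cAMP and reduces probe fluorescence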
NPY-Y2 ag: human NPY-Y2 agonism as NPY-Y1 counter-screen; shares compounds with NPY-Y1 PAM-ag; HEK293 Y2-CNGC, membrane potential fluorescence, agonist mode; 280 tested, 67% active; activation, % at 3.6 µM;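 active means activation above the solvent-only control wells' mean plus 3 SD, cut at about 11% in these data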;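 further: 0% = DMSO with isoproterenol and 100% = 40 nM NPY maximal response; agonism lowers cAMP so well fluorescence drops in active wells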
CNGC counter: CNG channel inhibition, counter-screen for NPY-Y1 potentiators; shares compounds with NPY-Y1 PAM-ag; HEK293-CNG parental, isoproterenol cAMP, membrane potential fluorescence; inhibition, % at 3.6 µM; 280 tested, 42% active; AID 1704;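 active means inhibition above the mean of stimulated solvent-only control wells plus 3 SD, cut at about 22% in these data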;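 further: 0% = isoproterenol-stimulated DMSO wells and 100% = unstimulated DMSO wells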
* marks the source's active call; other numbers are inactive results; x = not tested or not shown. The list is not random: actives were taken first. Their share in the collection is about 1.8%.

SMILES | NPY2 pot ag | NPY-Y1 PAM-ag | NPY-Y1 antag | NPY-Y2 antag | NPY-Y1 confirm | NPY-Y2 counter | NPY-Y1 ag | NPY-Y2 ag | CNGC counter
O=C(Nc1ccc(Cl)cc1)c1csc(-c2ccncc2)n1 | 4 | 14 | -3 | x | x | x | x | x | x
COc1ccc(CCNC(=O)c2ccc(CN3CCC(Cc4ccccc4)CC3)cc2)cc1 | 2 | 7 | 5 | 0 | x | x | x | x | x
Cc1noc(-c2ccc(C(F)(F)F)cc2)c1NC(=O)Nc1ccc(Cl)cc1 | 12 | 63* | x | x | 53* | 31 | 53* | 25* | 37*
Cc1ccc(OCC(=O)Nc2ccccc2N2CCCC2)c(C)c1 | -18 | -17 | 7 | x | x | x | x | x | x
CCn1ncc(Br)c1C(=O)Nc1ccc(F)c([N+](=O)[O-])c1 | 20 | 45* | -12 | -1 | 40 | 39* | 40* | 27* | 36*
COc1ccc2cc(C3(C)NC(=O)NC3=O)ccc2c1 (stereo not given) | 8 | 68* | -7 | -1 | 0 | -5 | -6 | -3 | -8
COc1ccccc1NC(=O)Nc1ccc(-n2ccc(C(F)(F)F)n2)cc1 | 32 | 55* | x | x | 65* | 49* | 55* | 38* | 36*
Cc1ccc(C)c2sc(NC(=O)c3nc4ccccc4s3)nc12 | 4 | 9 | -2 | 2 | x | x | x | x | x
CC(=O)c1ccc(NC(=S)NC(C)c2ccc(Cl)cc2Cl)cc1 (stereo not given) | 25 | 37* | -5 | x | 48* | 27 | 37* | 35* | 36*
C=CCNCCOc1ccc(C)cc1[N+](=O)[O-] | 4 | 39* | -2 | x | 0 | 5 | -2 | 4 | 3
COc1ccc(C2c3c(-c4ccccc4O)n[nH]c3C(=O)N2Cc2ccco2)cc1OC (stereo not given) | -29 | -21 | x | x | x | x | x | x | x
O=C(c1cc(-c2cccc(O)c2)on1)N1CCN(C(c2ccccc2)c2ccccc2)CC1 | -6 | 32* | 8 | 1 | 32 | 5 | 18* | 16* | 7
COC(=O)CNC(=O)CN1C(=O)N(c2ccccc2)C(N(O)C(=O)Nc2ccccc2)C1(C)C (stereo not given) | -15 | -6 | 0 | 1 | x | x | x | x | x
CN1CCC(N(C)C(=S)NC(=O)c2cc(-c3cccc(Br)c3)nc3ccccc23)CC1 | -30 | -35 | 12 | x | x | x | x | x | x
COc1cccc(-n2cnc3c(sc4nc(N5CCOCC5)c5c(c43)CCCC5)c2=O)c1 | 12 | 6 | 2 | x | x | x | x | x | x
CCN1CCN(C(=O)C(C)Nc2cc(Cl)c(OC)cc2OC)CC1 (stereo not given) | -7 | -17 | -1 | x | x | x | x | x | x
CC(=O)Oc1cc2c3c(c1)/C(=C1/SC(=S)NC1=O)C(=O)N3C(C)(C)C=C2C | 23 | 51* | x | x | 42 | 40* | 37* | 43* | 40*
O=C(CSc1ccc(-c2cccc([N+](=O)[O-])c2)nn1)NC1CCCC1 | -7 | -22 | 7 | x | x | x | x | x | x
COc1ccc(-c2noc(COc3ccc4c(c3)OCO4)n2)cc1 | 0 | -8 | 11 | 16 | x | x | x | x | x
COCCCNc1nc2c(c(=O)[nH]c(=O)n2C)n1CC(O)COc1ccccc1 (stereo not given) | 29 | 96* | 5 | 0 | 3 | 2 | -1 | 12* | 8
Cc1ccc(S(=O)(=O)N(CC(=O)Nc2ccccc2C(=O)O)c2ccc(Cl)cc2)cc1 | 3 | 44* | 4 | x | 8 | 4 | 5 | 20* | 7
Cc1ccccc1C(=O)N1CCN(c2ccc(NC(=S)NC(=O)c3cccs3)cc2)CC1 | 15 | 36* | -6 | x | 0 | 14 | 11 | 15* | 19
c1ccc(-c2c[n+]3c(n2-c2ccccc2)CCC3)cc1 | 4 | 9 | x | x | x | x | x | x | x
N#C/C(=C(/O)COC(=O)c1ccc(C#N)cc1)c1nc2ccccc2s1 | 8 | 0 | 2 | 11 | x | x | x | x | x
NC(=O)C(c1ccccc1)C1CCCC1 (stereo not given) | -14 | -17 | -3 | 4 | x | x | x | x | x
SMILES | NPY2 pot ag | NPY-Y1 PAM-ag | NPY-Y1 antag | NPY-Y2 antag | NPY-Y1 confirm | NPY-Y2 counter | NPY-Y1 ag | NPY-Y2 ag | CNGC counter
COc1ccc(OC)c(NC(=O)c2ccc(OC3CSC3)cc2)c1 | -36 | -33 | 16 | x | x | x | x | x | x
FC(F)(F)c1cccc(NC(=S)Nc2ccc(Cl)c(Cl)c2)c1 | 33 | 45* | x | x | 26 | 29 | 7 | 25* | 19
COC(=O)COc1ccc(S(=O)(=O)NCCC2=CCCCC2)cc1Cl | 20 | 56* | 1 | 5 | 57* | 31 | 52* | 39* | 49*
COC(=O)c1c(NC(=O)CN2CCC(C(N)=O)CC2)c2c(C)cccc2n1C | 4 | 10 | 8 | -2 | x | x | x | x | x
Cc1ccc(NC(=O)c2ccc(C(C)(C)C)cc2)cc1[N+](=O)[O-] | -5 | -18 | -1 | 1 | x | x | x | x | x
Brc1ccc(Nc2nc(-c3cccnc3)cs2)cc1 | 28 | 37* | -11 | x | 42 | 31 | 43* | 38* | 34*
COc1cc(C(=O)NCCN2C(=O)S/C(=C\c3ccc(F)cc3)C2=O)ccc1OCC(=O)N1CCOCC1 | -1 | 20 | x | x | x | x | x | x | x
COCCNC(=O)c1cnn2c(C(F)(F)F)cc(-c3ccc(C)cc3)nc12 | -5 | 0 | 2 | x | x | x | x | x | x
CCN(CC(O)COCc1ccc(Cl)cc1)C1CCCCC1 (stereo not given) | -5 | -1 | 6 | x | x | x | x | x | x
O=C1CCC2S/C(=C/Nc3ccc(C(F)(F)F)cc3)C(=O)N12 (stereo not given) | 18 | 39* | -4 | x | 35 | 18 | 22* | 25* | 30*
Cc1noc2ncnc(Sc3ccc(Cl)cc3)c12 | 4 | 66* | -2 | 11 | -4 | -6 | -11 | 6 | -7
COC(=O)CC1(C(=O)OC)Oc2ccc(Br)cc2C(=O)N1c1cc(Cl)c(Cl)cc1Cl (stereo not given) | 18 | 49* | x | x | 22 | 5 | 10 | 7 | 20
O=C(Nc1ccc(N2CCCCC2)c(Cl)c1)c1ccc(N2CCOCC2)c([N+](=O)[O-])c1 | 10 | 42* | -5 | 0 | 48* | 37* | 34* | 40* | 25*
C=CCN(c1ccccc1C(=O)NCC(=O)O)S(=O)(=O)c1ccccc1C | 2 | 12 | x | x | x | x | x | x | x
CC(C)(C)c1ccc(NC(=O)c2ccsc2)cc1 | -4 | -1 | x | x | x | x | x | x | x
c1csc(-c2nc3c4ccccc4c4ccccc4c3[nH]2)c1 | 11 | 18 | -2 | -3 | x | x | x | x | x

High-throughput results deposited in PubChem by The Scripps Research Institute Molecular Screening Center.
